Laboratory results reported in ChEMBL document CHEMBL1155664, “New carbazole alkaloids from Clausena anisata with antitumor promoting activity” (J Nat Prod, 2000).

Experiments:
Type in all cases: cell-based
Raji [1] = test: Inhibition of 12-O-tetradecanoylphorbol-13-acetate-induced EBV-early antigen activation in human Raji cells assessed as EA activation at 3.2 nmol relative to 12-O-tetradecanoylphorbol-13-acetate; set-up: scale not given: the % may be the effect or the level left; conditions: human gammaherpesvirus 4
Method in brief: (§1)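 Raji cells induced with TPA (32 pmol = 20 ng/mL) plus compound at 10, 100, 500 or 1000 mol ratio/TPA (0.32, 3.2, 16, 32 nmol). EBV early antigen activation expressed as % of the TPA-only positive control (100%), given with S.D. Results count only where Raji viability stays at or above 60% at 2 days.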

Raji [2] = test: Inhibition of 12-O-tetradecanoylphorbol-13-acetate-induced EBV-early antigen activation in human Raji cells assessed as EA activation at 16 nmol relative to 12-O-tetradecanoylphorbol-13-acetate; set-up: scale not given: the % may be the effect or the level left; conditions: human gammaherpesvirus 4; method in brief: as §1
[3] = Cytotoxicity against human Raji cells assessed as cell viability at 3.2 nmol by trypan blue assay; conditions: read-out: Activity
Method in brief: (§2)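 Raji cells treated with compound together with TPA (32 pmol, 20 ng/mL) at mole ratios to TPA of 10, 100, 500 or 1000 (0.32, 3.2, 16, 32 nmol). Viability determined by trypan blue staining 2 days after treatment. At least 60% viability is needed for the EBV-EA result to be valid.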

[4] = Cytotoxicity against human Raji cells assessed as cell viability at 16 nmol by trypan blue assay; conditions: read-out: Activity; method in brief: as §2
[5] = Cytotoxicity against human Raji cells assessed as cell viability at 0.32 nmol by trypan blue assay; conditions: read-out: Activity; method in brief: as §2
[6] = Cytotoxicity against human Raji cells assessed as cell viability at 32 nmol by trypan blue assay; conditions: read-out: Activity; method in brief: as §2
Raji [7] = test: Inhibition of 12-O-tetradecanoylphorbol-13-acetate-induced EBV-early antigen activation in human Raji cells assessed as EA activation at 32 nmol relative to 12-O-tetradecanoylphorbol-13-acetate; set-up: scale not given: the % may be the effect or the level left; conditions: human gammaherpesvirus 4; method in brief: as §1
Raji [8] = test: Inhibition of 12-O-tetradecanoylphorbol-13-acetate-induced EBV-early antigen activation in human Raji cells assessed as EA activation at 0.32 nmol relative to 12-O-tetradecanoylphorbol-13-acetate; set-up: scale not given: the % may be the effect or the level left; conditions: human gammaherpesvirus 4; method in brief: as §1

Structure (SMILES)	Activity (Raji [1]) [%]	Activity (Raji [2]) [%]	viability at 3.2 nmol [3] [%]	viability at 16 nmol [4] [%]	viability at 0.32 nmol [5] [%]	viability at 32 nmol [6] [%]	Activity (Raji [7]) [%]	Activity (Raji [8]) [%]
COC(=O)c1ccc2[nH]c3ccccc3c2c1	81.4	46.3	> 80	> 80	> 80	60	21.7	100
C=C(C)C1Cc2c(cc(O)c3[nH]c4ccccc4c23)C(=O)O1 (configuration not stated) [CLAUSAMINE A]	73.7	28.3	> 80	70	> 80	60	15.4	95.5
C=C(C)C1Cc2c(cc(OC)c3[nH]c4ccccc4c23)C(=O)O1 (configuration not stated) [CLAUSAMINE B]	78.2	39.2	> 80	70	> 80	60	18.3	100
COc1cc2c(c3c1[nH]c1ccccc13)CC(C(C)(C)O)OC2=O (configuration not stated) [CLAUSAMINE C]	72	27.2	> 80	70	> 80	60	12.4	92.3
COC(=O)c1cc(OC)c2[nH]c3ccccc3c2c1CC=C(C)C [CLAUSAMINE]	66	34.2	> 80	70	> 80	60	18.2	92.3
COC(=O)c1cc(O)c2[nH]c3ccccc3c2c1 [CLAUSINE E]	74.6	42.4	> 80	> 80	> 80	60	27.4	100
COC(=O)c1cc(O)c2[nH]c3ccccc3c2c1CC=C(C)C [CLAUSINE F]	69.8	37.5	> 80	> 80	> 80	60	20.2	94.6
COc1cc(C=O)c(CC=C(C)C)c2c1[nH]c1ccccc12 [EKEBERGININE]	63.5	22.4	> 80	> 80	> 80	60	10.5	90.3
O=Cc1cc(O)c2[nH]c3ccccc3c2c1 [O-DEMETHYLMURRAYANINE]	69.4	40.3	> 80	> 80	> 80	60	25.2	100
